In ChEMBL document CHEMBL1134841, “Antimalarial alkoxylated and hydroxylated chalcones [corrected]: structure-activity relationship analysis” (J Med Chem, 2001):
pIC50: −log10 of the molar value.

Columns and labels:
Plasmodium falciparum = test: Inhibition of [3H]hypoxanthine incorporation in Plasmodium falciparum K1; format: functional, organism-based
In short: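 K1 (chloroquine-resistant) parasites cultured in RPMI-1640 with 5% sodium bicarbonate and 10% type O human serum. DMSO stocks were serially diluted 10-fold in medium, covering a 10^6-fold range. Infected erythrocytes at 1–2% parasitemia and 1.5% hematocrit were incubated at 37 °C in a candle jar for 24 h. [3H]hypoxanthine was then added for a further 24 h, cells harvested and scintillation counted. IC50 from nonlinear logistic fit versus untreated control.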

[1] = Ratio of average life span of compound-treated mice (100 mg/kg, ip, 3 days) to that of mice treated with chloroquine (T/C-CQ); format: functional
In short: (§1)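 Swiss albino mice (male, 4 weeks, ~25 g) inoculated ip with 10^7 P. berghei ANKA parasitized erythrocytes (day 0). Test compound 100 mg/kg/day ip in DMSO, days 1–3, three mice per compound. Control infected groups: DMSO or 4'-butoxy-2,4-dimethoxychalcone (100 mg/kg in DMSO, ip, days 1–3), or chloroquine (52 mg/kg ip in 0.5% Tween buffer pH 7.4, day 1). Survival followed; ratio of mean life spans.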

Mus musculus [2] = test: Ratio of average life span of compound-treated mice (100 mg/kg, ip, 3 days) to that of mice receiving DMSO (T/C-untreated); format: functional; in short: as §1
Mus musculus [3] = test: Ratio of average life span of compound-treated mice (100 mg/kg, ip, 3 days) to that of mice treated with 4''-butoxy-2,4-dimethoxychalcone (comp.41); format: functional; in short: as §1

SMILES	pIC50 (Plasmodium falciparum; Plasmodium falciparum, 48 h)	also measured
CCOc1ccc(C(=O)/C=C/c2ccc(F)cc2F)cc1	4.55	
COc1ccc(/C=C/C(=O)c2ccc(OC)c(OC)c2OC)c(OC)c1	4.78	
COc1ccc(C(=O)/C=C/c2ccc(F)cc2F)c(OC)c1OC	4.73	
COc1ccc(/C=C/C(=O)c2ccc(OC)c(OC)c2OC)cc1	4.60	
Cc1cccc(/C=C/C(=O)c2ccc(O)cc2)c1	4.59	
COc1ccc(C(=O)/C=C/c2ccc(Cl)cc2Cl)cc1	4.80	
CN(C)c1ccc(/C=C/C(=O)c2ccc(O)cc2)cc1	4.75	T/C-CQ [1]: 0.47; T/C untreated (Mus musculus [2]): 0.94; T/C 41 (Mus musculus [3]): 0.99
COc1ccc(C(=O)/C=C/c2ccc(Cl)c(Cl)c2)c(OC)c1	3.53	
O=C(/C=C/c1ccc2ccccc2c1)c1ccc(O)cc1	4.56	
O=C(/C=C/c1ccnc2ccccc12)c1ccc(O)cc1	4.29	
O=C(/C=C/c1ccnc2ccccc12)c1ccc(O)cc1O	4.03	
CCOc1ccc(C(=O)/C=C/c2ccc(C)cc2)cc1	4.42	
COc1ccc(C(=O)/C=C/c2ccc(Cl)cc2)c(OC)c1OC	4.84	
CCOc1ccc(C(=O)/C=C/c2ccc(Cl)cc2Cl)cc1	4.02	
COc1ccc(C(=O)/C=C/c2ccc(Cl)cc2Cl)c(OC)c1	4.73	
O=C(/C=C/c1cnc2ccccc2c1)c1ccc(O)cc1O	4.79	T/C-CQ [1]: 0.77; T/C untreated (Mus musculus [2]): 1.08; T/C 41 (Mus musculus [3]): 1.11
COc1ccc(/C=C/C(=O)c2ccc(O)cc2O)c(OC)c1	4.25	
CCCCOc1ccc(C(=O)/C=C/c2ccc(OC)cc2OC)cc1	3.97	T/C-CQ [1]: 0.57; T/C untreated (Mus musculus [2]): 1.08
COc1ccc(C(=O)/C=C/c2ccc(F)cc2F)cc1	4.57	
COc1ccc(C(=O)/C=C/c2ccc(Cl)cc2)c(OC)c1	3.47	
CCOc1ccc(C(=O)/C=C/c2ccc([N+](=O)[O-])cc2)cc1	4.41	
COc1ccc(C(=O)/C=C/c2ccnc3ccccc23)c(OC)c1	4.57	
O=C(/C=C/c1cccc2ccccc12)c1ccc(O)cc1	4.40	
COc1ccc(C(=O)/C=C/c2ccc(Br)cc2)c(OC)c1	3.27	
O=C(/C=C/c1ccccn1)c1ccc(O)cc1O	4.71	T/C-CQ [1]: 0.81; T/C untreated (Mus musculus [2]): 1.47; T/C 41 (Mus musculus [3]): 0.93
COc1ccc(C(=O)/C=C/c2ccc(C)cc2)c(OC)c1OC	4.59	
COc1ccc(C(=O)/C=C/c2ccccc2Cl)c(OC)c1OC	4.38	

SMILES	pIC50 (Plasmodium falciparum; Plasmodium falciparum, 48 h)	also measured
O=C(/C=C/c1cnc2ccccc2c1)c1ccc(O)cc1	4.39	
COc1ccc(C(=O)/C=C/c2ccc(-c3ccccc3)cc2)c(OC)c1OC	4.58	
O=C(/C=C/c1ccc(C(F)(F)F)cc1)c1ccc(O)cc1O	4.58	
COc1ccc(C(=O)/C=C/c2ccc(C)cc2)c(OC)c1	4.03	
CCOc1ccc(C(=O)/C=C/c2ccc(C#N)cc2)cc1	3.27	
O=C(/C=C/c1ccc(Cl)cc1)c1ccc(O)cc1O	4.91	T/C-CQ [1]: 0.71; T/C untreated (Mus musculus [2]): 1.41; T/C 41 (Mus musculus [3]): 1.48
CCc1ccc(/C=C/C(=O)c2ccc(OC)c(OC)c2OC)cc1	4.78	
COc1ccc(C(=O)/C=C/c2ccnc3ccccc23)c(OC)c1OC	4.22	
COc1ccc(C(=O)/C=C/c2ccnc3ccccc23)cc1	4.37	
COc1ccc(C(=O)/C=C/c2cccc3ccccc23)c(OC)c1	3.49	
CCOc1ccc(C(=O)/C=C/c2ccc(OC)cc2)cc1	4.48	
CCOc1ccc(C(=O)/C=C/c2cnc3ccccc3c2)cc1	4.60	
CCOc1ccc(C(=O)/C=C/c2ccc(N(C)C)cc2)cc1	4.52	
O=C(/C=C/c1ccccn1)c1ccc(O)cc1	4.79	T/C-CQ [1]: 0.49; T/C untreated (Mus musculus [2]): 0.99; T/C 41 (Mus musculus [3]): 1.03
O=C(/C=C/c1ccncc1)c1ccc(O)cc1O	3.92	
COc1ccc(C(=O)/C=C/c2ccc(C)cc2)cc1	4.15	
O=C(/C=C/c1ccc2ccccc2c1)c1ccc(O)cc1O	4.70	T/C-CQ [1]: 1.05; T/C untreated (Mus musculus [2]): 1.91; T/C 41 (Mus musculus [3]): 1.2
COc1ccc(C(=O)/C=C/c2ccc([N+](=O)[O-])cc2)c(OC)c1OC	4.65	
COc1ccc(C(=O)/C=C/c2ccc(F)cc2)c(OC)c1	3.49	
O=C(/C=C/c1ccc([N+](=O)[O-])cc1)c1ccc(O)cc1	4.69	
COc1ccc(/C=C/C(=O)c2ccc(O)cc2)cc1	4.49	
O=C(/C=C/c1ccccc1Cl)c1ccc(O)cc1	4.21	
O=C(/C=C/c1ccc(Cl)cc1Cl)c1ccc(O)cc1	4.61	
COc1ccc(C(=O)/C=C/c2ccc(C(F)(F)F)cc2)c(OC)c1	5.23	T/C-CQ [1]: 0.84; T/C untreated (Mus musculus [2]): 1.67; T/C 41 (Mus musculus [3]): 1.67
COc1ccc(C(=O)/C=C/c2ccccc2)c(OC)c1OC	4.80	
CCOc1ccc(C(=O)/C=C/c2ccccc2)cc1	4.37	
COc1ccc(C(=O)/C=C/c2cccc(Cl)c2)c(OC)c1OC	4.61	

SMILES	pIC50 (Plasmodium falciparum; Plasmodium falciparum, 48 h)	also measured
CCOc1ccc(C(=O)/C=C/c2ccnc3ccccc23)cc1	4.00	
COc1ccc(C(=O)/C=C/c2ccc(O)cc2)cc1	5.15	T/C-CQ [1]: 0.7; T/C untreated (Mus musculus [2]): 1.41; T/C 41 (Mus musculus [3]): 1.47
COc1ccc(C(=O)/C=C/c2cnc3ccccc3c2)c(OC)c1OC	5.70	T/C-CQ [1]: 0.96; T/C untreated (Mus musculus [2]): 1.91; T/C 41 (Mus musculus [3]): 1.91
CCOc1ccc(C(=O)/C=C/c2ccc(C(F)(F)F)cc2)cc1	4.62	
CCCCc1ccc(/C=C/C(=O)c2ccc(O)cc2)cc1	4.68	
COc1ccc(C(=O)/C=C/c2ccc(F)cc2Cl)c(OC)c1	3.22	
O=C(/C=C/c1cccc2ccccc12)c1ccc(O)cc1O	4.61	
CCOc1ccc(C(=O)/C=C/c2ccc(F)cc2)cc1	4.62	
COc1ccc(C(=O)/C=C/c2ccc(OC)cc2OC)cc1	5.19	T/C-CQ [1]: 0.46; T/C untreated (Mus musculus [2]): 0.92; T/C 41 (Mus musculus [3]): 0.97
CCOc1ccc(C(=O)/C=C/c2ccc(OC)cc2OC)cc1	4.52	
COc1ccc(C(=O)/C=C/c2ccc(C(F)(F)F)cc2)cc1	4.72	
COc1ccc(C(=O)/C=C/c2ccc(N(C)C)cc2)c(OC)c1OC	4.74	
COc1ccc(C(=O)/C=C/c2ccccc2)c(OC)c1	4.26	
O=C(/C=C/c1ccc(Cl)cc1)c1ccc(O)cc1	4.42	
O=C(/C=C/c1cccc(Cl)c1)c1ccc(O)cc1	4.48	
O=C(/C=C/c1ccc(Cl)c(Cl)c1)c1ccc(O)cc1	4.74	T/C-CQ [1]: 0.71; T/C untreated (Mus musculus [2]): 1.28; T/C 41 (Mus musculus [3]): 0.81
Cc1ccc(/C=C/C(=O)c2ccc(O)cc2)cc1	4.60	
O=C(/C=C/c1ccc(C(F)(F)F)cc1)c1ccc(O)cc1	4.52	
O=C(/C=C/c1ccc(F)cc1)c1ccc(O)cc1	4.66	
COc1ccc(C(=O)/C=C/c2ccc(N(C)C)cc2)c(OC)c1 (stereo in doubt; 103)		pIC50 (Plasmodium falciparum): 4.26
COc1ccc(C(=O)/C=C/c2ccc([N+](=O)[O-])cc2)c(OC)c1 (stereo in doubt; 109)		pIC50 (Plasmodium falciparum): 3.38
COc1ccc(C(=O)/C=C/c2ccc([N+](=O)[O-])cc2)c(OC)c1 (stereo in doubt; 115)		pIC50 (Plasmodium falciparum): 4.00
O=C(/C=C/c1ccccc1)c1ccc(O)cc1 [4'-HYDROXYCHALCONE]	4.53	
COc1ccc(/C=C/C(=O)c2ccc(OC)cc2)cc1 [4,4'-DIMETHOXYCHALCONE]	4.66	
CCN(CC)CCCC(C)Nc1ccnc2cc(Cl)ccc12 (stereo unspecified) [CHLOROQUINE]		T/C untreated (Mus musculus [2]): 1.81; T/C 41 (Mus musculus [3]): 1.71
COc1ccc(/C=C/C(=O)c2ccc(OC)cc2OC)cc1 [METOCHALCONE]	3.89	
